# In ChEMBL document CHEMBL4017507 (J Med Chem, 2017):
# Columns and labels:
# Human alphaherpesvirus 3 [1] = assay: Antiviral activity against Varicella-Zoster virus OKA infected in human HEL cells assessed as inhibition of virus-induced cytopathic effect; assay type: functional, cell-based; settings: Human alphaherpesvirus 3, strain Oka vaccine
# Outline: (§1)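 Confluent HEL fibroblast cultures were inoculated with 20 PFU of VZV in the presence of varying compound concentrations. Plaque formation was recorded once untreated infected controls reached completion.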
# Human betaherpesvirus 5 [2] = assay: Antiviral activity against human cytomegalovirus Davis infected in human HEL cells assessed as inhibition of virus-induced cytopathic effect; assay type: functional, cell-based; settings: Human betaherpesvirus 5, Davis
# Outline: (§2)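 Confluent HEL fibroblast monolayers were inoculated in 96-well plates with 100 CCID50 of virus in the presence of serially varied compound concentrations. Cytopathicity was scored once untreated infected controls reached full CPE.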
# MT4 = assay: Cytotoxicity against human MT4 cells assessed as reduction in cell viability by cell counting method; assay type: cell-based
# Outline: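 MT-4 cultures, untreated or treated, were assessed with an automated cell counter using propidium iodide staining to enumerate total and dead cells.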
# Human alphaherpesvirus 1 [3] = assay: Antiviral activity against Herpes simplex virus 1 KOS infected in human HEL cells assessed as inhibition of virus-induced cytopathic effect; assay type: functional, cell-based; settings: Human alphaherpesvirus 1, KOS; outline: as §2
# Human alphaherpesvirus 1 [4] = assay: Antiviral activity against ACV-resistant thymidine kinase deficient Herpes simplex virus 1 KOS infected in human HEL cells assessed as inhibition of virus-induced cytopathic effect; assay type: functional, cell-based; settings: Human alphaherpesvirus 1, KOS; outline: as §2
# Human alphaherpesvirus 3 [5] = assay: Antiviral activity against thymidine kinase deficient Varicella-Zoster virus 07-1 infected in human HEL cells assessed as inhibition of virus-induced cytopathic effect; assay type: functional, cell-based; settings: Human alphaherpesvirus 3, 07-1, HEL; outline: as §1
# [6] = system: Human immunodeficiency virus 1; assay: Antiviral activity against HIV1 X4LAI.04 infected in human MT4 cells assessed as decrease in viral replication by p24gag-based luminex assay; assay type: functional, cell-based; settings: Human immunodeficiency virus 1, X4LAI.04, MT4
# Outline: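 10^6 MT-4 cells were infected with HIV-1 X4LAI.04 (7 ng p24) for 2 h at 37 °C, then washed with PBS and resuspended. Compounds were added and cultures were kept 3 days at 37 °C. Supernatant p24 was measured by bead-based Luminex. Inhibition was calculated as (1 − p24 treated/p24 untreated) × 100, and EC50 was derived from it.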
# HEL = assay: Cytotoxicity against human HEL cells assessed as cell growth inhibition by cell counting method; assay type: cell-based
# Human alphaherpesvirus 2 = assay: Antiviral activity against Herpes simplex virus 2 G infected in human HEL cells assessed as inhibition of virus-induced cytopathic effect; assay type: functional, cell-based; settings: Human alphaherpesvirus 2, strain G; outline: as §2
# Human betaherpesvirus 5 [7] = assay: Antiviral activity against human cytomegalovirus AD-169 infected in human HEL cells assessed as inhibition of virus-induced cytopathic effect; assay type: functional, cell-based; settings: Human betaherpesvirus 5, AD-169, HEL; outline: as §2
# [8] = Cytotoxicity against human HEL cells assessed as alteration to cell morphology by microscopic analysis; assay type: cell-based
# Outline: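 Minimal cytotoxic concentration is the compound concentration giving a microscopically visible alteration of HEL cell morphology, scored in the antiviral assay cultures.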
# CCRF-CEM = assay: Cytostatic activity human CEM cells assessed as reduction in cell viability after 72 hrs by cell counting method; assay type: cell-based; settings: ccrf-cem, 72 h
# Outline: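 (5–7.5) × 10^? CEM cells per well were grown with compound for 72 h at 37 °C under humidified CO2. Cells were counted in a Coulter counter.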
Compound,EC50 (Human alphaherpesvirus 3 [1]),EC50 (Human betaherpesvirus 5 [2]),IC50 (MT4),EC50 (Human alphaherpesvirus 1 [3]),EC50 (Human alphaherpesvirus 1 [4]),EC50 (Human alphaherpesvirus 3 [5]),EC50 [6],CC50 (HEL),EC50 (Human alphaherpesvirus 2),EC50 (Human betaherpesvirus 5 [7]),MCC [8],CC50 (CCRF-CEM)
C[C@H](NP(=O)(OCC(CO)OCn1cnc2c(=O)[nH]c(N)nc21)Oc1ccccc1)C(=O)OCc1ccccc1 (stereo not given in full),7.3 µM,5 µM,20 µM,600 nM,3 µM,3.2 µM,17 µM,≥ 81 µM,3000 nM,7.9 µM,> 100 µM,
C[C@H](NP(=O)(OCC(CCn1cnc2c(=O)[nH]c(N)nc21)COP(=O)(N[C@@H](C)C(=O)OCc1ccccc1)Oc1cccc2ccccc12)Oc1cccc2ccccc12)C(=O)OCc1ccccc1 (stereo not given in full),13.5 µM,> 50 µM,,> 100000 nM,> 100 µM,> 50 µM,,> 100 µM,> 100000 nM,> 50 µM,50 to 100 µM,> 10 µM
C[C@H](NP(=O)(OCC(CCn1cnc2c(=O)[nH]c(/N=C/N(C)C)nc21)COP(=O)(N[C@@H](C)C(=O)OCc1ccccc1)Oc1cccc2ccccc12)Oc1cccc2ccccc12)C(=O)OCc1ccccc1 (stereo not given in full),8.8 µM,> 20 µM,4 µM,> 100000 nM,> 100 µM,11.7 µM,3.2 µM,19 µM,> 100000 nM,> 20 µM,50 to 100 µM,19 µM
CC(C)OC(=O)[C@H](C)NP(=O)(OCC(COP(=O)(N[C@@H](C)C(=O)OC(C)C)Oc1cccc2ccccc12)OCn1cnc2c(=O)[nH]c(N)nc21)Oc1cccc2ccccc12 (stereo not given in full),4.2 µM,2.7 µM,6 µM,1200 nM,≥ 73 µM,1.1 µM,8.5 µM,> 50 µM,1400 nM,16.3 µM,≥ 100 µM,> 100 µM
C[C@H](NP(=O)(OCC(COP(=O)(N[C@@H](C)C(=O)OCc1ccccc1)Oc1ccccc1)OCn1cnc2c(=O)[nH]c(N)nc21)Oc1ccccc1)C(=O)OCc1ccccc1 (stereo not given in full),23.3 µM,,> 150 µM,3000 nM,14.5 µM,21.3 µM,30 µM,> 100 µM,2500 nM,44.7 µM,> 100 µM,159 µM
CC(C)(NP(=O)(OCC(COP(=O)(NC(C)(C)C(=O)OCc1ccccc1)Oc1cccc2ccccc12)OCn1cnc2c(=O)[nH]c(N)nc21)Oc1cccc2ccccc12)C(=O)OCc1ccccc1 (stereo not given),13.6 µM,50 µM,> 150 µM,300 nM,1.6 µM,7.2 µM,> 150 µM,> 100 µM,900 nM,≥ 44.9 µM,50 to 100 µM,> 20 µM
CC(C)(NP(=O)(OCC(CO)CCn1cnc2c(=O)[nH]c(N)nc21)Oc1ccccc1)C(=O)OCc1ccccc1 (stereo not given),> 50 µM,> 50 µM,> 150 µM,29000 nM,100 µM,> 50 µM,68 µM,> 50 µM,39000 nM,> 50 µM,50 to 100 µM,252 µM
C[C@H](NP(=O)(OCC(COP(=O)(N[C@@H](C)C(=O)OCc1ccccc1)Oc1cccc2ccccc12)SCn1cnc2c(=O)[nH]c(/N=C/N(C)C)nc21)Oc1cccc2ccccc12)C(=O)OCc1ccccc1 (stereo not given in full),> 20 µM,> 50 µM,4 µM,> 100000 nM,> 100 µM,> 20 µM,9 µM,30 µM,> 100000 nM,> 50 µM,50 to 100 µM,17 µM
CC(C)(NP(=O)(OCC(COP(=O)(NC(C)(C)C(=O)OCc1ccccc1)Oc1ccccc1)OCn1cnc2c(=O)[nH]c(N)nc21)Oc1ccccc1)C(=O)OCc1ccccc1 (stereo not given),21.7 µM,23.6 µM,13 µM,1500 nM,1.5 µM,8.3 µM,10 µM,82 µM,2500 nM,50 µM,> 50 µM,47 µM
CC(C)(NP(=O)(OCC(CO)OCn1cnc2c(=O)[nH]c(N)nc21)Oc1cccc2ccccc12)C(=O)OCc1ccccc1 (stereo not given),13 µM,4.9 µM,26 µM,600 nM,1.4 µM,> 50 µM,10 µM,> 100 µM,850 nM,6.6 µM,50 to 100 µM,> 100 µM
CC(C)(NP(=O)(OCC(CCn1cnc2c(=O)[nH]c(N)nc21)COP(=O)(NC(C)(C)C(=O)OCc1ccccc1)Oc1ccccc1)Oc1ccccc1)C(=O)OCc1ccccc1 (stereo not given),10.3 µM,> 50 µM,30 µM,> 100000 nM,> 100 µM,20.6 µM,19 µM,> 100 µM,> 100000 nM,> 50 µM,50 to 100 µM,100 µM
CC(C)(NP(=O)(OCC(CO)OCn1cnc2c(=O)[nH]c(N)nc21)Oc1ccccc1)C(=O)OCc1ccccc1 (stereo not given),7.3 µM,15.8 µM,> 150 µM,90 nM,0.15 µM,3.3 µM,> 150 µM,> 100 µM,300 nM,38.6 µM,50 to 100 µM,> 100 µM
C[C@H](NP(=O)(OCC(CCn1cnc2c(=O)[nH]c(N)nc21)COP(=O)(N[C@@H](C)C(=O)OCc1ccccc1)Oc1ccccc1)Oc1ccccc1)C(=O)OCc1ccccc1 (stereo not given in full),16.3 µM,> 50 µM,10 µM,> 100000 nM,> 100 µM,41.5 µM,8 µM,≥ 100 µM,> 100000 nM,> 50 µM,50 to 100 µM,76 µM
CC(C)(NP(=O)(OCC(CCn1cnc2c(=O)[nH]c(N)nc21)COP(=O)(NC(C)(C)C(=O)OCc1ccccc1)Oc1cccc2ccccc12)Oc1cccc2ccccc12)C(=O)OCc1ccccc1 (stereo not given),> 50 µM,> 50 µM,> 150 µM,> 20000 nM,> 20 µM,> 50 µM,> 150 µM,> 100 µM,> 20000 nM,> 50 µM,50 to 100 µM,> 250 µM
CC(C)(NP(=O)(OCC(CO)CCn1cnc2c(=O)[nH]c(N)nc21)Oc1cccc2ccccc12)C(=O)OCc1ccccc1 (stereo not given),20.9 µM,> 50 µM,100 µM,75000 nM,> 100 µM,> 50 µM,95 µM,> 100 µM,52000 nM,> 50 µM,50 to 100 µM,
C[C@H](NP(=O)(OCC(CCn1cnc2c(Cl)nc(N)nc21)COP(=O)(N[C@@H](C)C(=O)OCc1ccccc1)Oc1ccccc1)Oc1ccccc1)C(=O)OCc1ccccc1 (stereo not given in full),44 µM,> 100 µM,20 µM,> 100000 nM,> 100 µM,44.1 µM,7 µM,4 µM,> 100000 nM,> 100 µM,> 100 µM,14 µM
C[C@H](NP(=O)(OCC(COP(=O)(N[C@@H](C)C(=O)OCc1ccccc1)Oc1cccc2ccccc12)OCn1cnc2c(=O)[nH]c(N)nc21)Oc1cccc2ccccc12)C(=O)OCc1ccccc1 (stereo not given in full),6.2 µM,11.2 µM,> 150 µM,1300 nM,2.5 µM,4.1 µM,,> 100 µM,2500 nM,27.4 µM,50 to 100 µM,
C[C@H](NP(=O)(OCC(CCn1cnc2c(=O)[nH]c(/N=C/N(C)C)nc21)COP(=O)(N[C@@H](C)C(=O)OCc1ccccc1)Oc1ccccc1)Oc1ccccc1)C(=O)OCc1ccccc1 (stereo not given in full),29.8 µM,> 50 µM,10 µM,> 100000 nM,> 100 µM,28.6 µM,9 µM,47 µM,> 100000 nM,> 50 µM,50 to 100 µM,21 µM
Nc1nc2c(ncn2COCCO)c(=O)[nH]1 [ACYCLOVIR],,,,,,,,787 µM,,,,
